Screening data: PubChem, several laboratories
STAT3 blocker: IL-6 driven STAT3 reporter inhibitors, primary screen, U3A cells, luciferase, luminescence, MLSCN library. IL-6 STAT3-luciferase reporter; host cell line lacks STAT1. inhibition, % at 5.5 µM. actives 0.89% (n = 190,000);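 active = inhibition above the mean inhibition across all screened compounds plus 3 SD, cut at about 44% in these data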
STAT3 activator: IL-6 driven STAT3 reporter potentiators, primary screen, U3A cells, luciferase, luminescence, MLSCN library; IL-6 STAT3-luciferase reporter; 100% = signal with IL-6 EC80 alone; activation (% of control), % at 5.6 µM; actives 0.91% (n = 190,000); AID 871, 2007;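 active = activation above the screen-wide mean of compound activation plus 3 SD, cut at about 130% in these data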
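Material: human STAT1-deficient U3A cells with stable STAT3-luciferase reporter / Probe or stimulus: IL-6 stimulus at 33 ng/mL final / Schedule: 1 h compound pre-exposure, 6 h IL-6 stimulation, 37 °C / Technique: luminescence / Read-out basis: percent of IL-6-only median luminescence / Control set: IL-6-only high control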
STAT1 inh: STAT1 signaling inhibitors, primary screen, cell-based, HTS, luciferase reporter | inhibition, % at 5.5 µM | AID 920, 2007 | NIH 3T3 STAT1-luciferase reporter, IFN-gamma, luminescence | actives 0.35% (n = 200,000);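 active = inhibition above a set limit, the mean inhibition across all tested compounds plus 3 SD, cut at about 34% in these data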
NF-kB expr up: activators of NF-kB expression in neurons, primary screen, cell-based, HTS. human neuronal cells, NF-kB reporter expression; hits give high values. fold change at 12.5 µM. actives 1.6% (n = 190,000); in the data active = fold change above about 3.3
STAT1 act: STAT1 signaling activators, primary screen, cell-based, HTS, luciferase reporter. NIH 3T3 STAT1-luciferase reporter, IFN-gamma, luminescence; 100% = IFN-gamma alone, no compound. activation (% of control), % at 5.5 µM. actives 2.6% (n = 200,000);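 active = activation above the screen-wide mean activation plus 3 SD, cut at about 130% in these data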
APP 5'UTR act: activators of APP 5'UTR luciferase reporter, primary screen, SH-SY5Y cells; AID 1276, 2008; SH-SY5Y APP 5'UTR luciferase reporter, luminescence; zero percent = DMSO vehicle wells; actives 1% (n = 190,000); activation, % at 2 µM;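 active = activation above a set limit, based on mean plus 3 SD of controls, cut at about 140% in these data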
Each line names hits and unclear results; the compound was inactive in the other large screens. An excerpt weighted towards active compounds, which were near 4.9% of everything screened.

COc1cccc(/C=N/NC(=O)CN(CCc2ccccc2)S(=O)(=O)c2ccc(NC(C)=O)cc2)c1	none
CC1(C)C2CCC(C2)C1(C)NC(=O)CNC1CCCCC1 (configuration not stated)	none
CCOC(=O)c1ccc(NC(=S)N2CCSC2c2ccc(Br)cc2)cc1 (configuration not stated)	none
CO/N=C/c1cccn1-c1nccc(N(C)C)c1C#N	none
COc1ccc(-c2nn(-c3ccccc3)cc2/C=N/NC(=O)c2ccc(Br)o2)cc1	STAT3 blocker 45.1
CCN(CC)c1ccc2cc(C(N)=O)c(=O)oc2c1	STAT1 act 133
CCCc1nnc(NC(=O)c2cccc(OC)c2)s1	STAT1 act 134
O=C(Cc1cn2ccsc2n1)OCc1ccccc1	NF-kB expr up 5.3
Nc1cccc(C(=O)N/N=C/c2ccsc2)c1	none
CCn1c(COc2cccc(C)c2)nc2ccccc21	none
CC(C)C(=O)N1CCN(c2ccc(NC(=O)c3ccc([N+](=O)[O-])o3)cc2)CC1	STAT1 act 141
CCCS/C(N)=N/N=C/c1ccccc1O	NF-kB expr up 3.3
CSc1nc(O)c(C(c2cccc([N+](=O)[O-])c2)c2c(O)nc(SC)[nH]c2=O)c(=O)[nH]1	none
Cc1ccc(OC(=O)c2sc3ncn(C)c(=O)c3c2C)cc1	NF-kB expr up 3.4, STAT1 act 136
CNc1ccccc1C(C)(C)c1cc(-c2cccc(Br)c2)no1	none
Cc1ccc(C(=O)Nc2cccc(C(=O)O)c2)cc1	STAT3 blocker 98, STAT1 inh 82, NF-kB expr up 5.3
C/C(=N\NC(=O)OC(C)(C)C)c1ccccc1Br	STAT1 act 132
c1cncc(CSc2ccc(-c3cccnc3)nn2)c1	none
O=C(CSc1ccsc1[N+](=O)[O-])NCCc1ccc(Cl)cc1	none
COc1cc(/C=C2\CC/C(=C\c3cc(OC)c(O)c(OC)c3)C2=O)cc(OC)c1O	STAT1 act 132
COCn1c(COc2ccc3ccccc3c2)nc2ccccc21	NF-kB expr up 3.9, STAT1 act 138
CCSc1nnc2ccc(-c3ccco3)nn12	none
N#Cc1cccc(NC(=S)Nc2ccccc2)c1	none
O=C(N/N=C/c1ccc(F)cc1)c1ccccc1	STAT1 act 129
CCC(C)c1ccc(NC(=O)c2cccnc2)cc1 (configuration not stated)	NF-kB expr up 3.9, STAT1 act 133
CC(C)CNC(=O)COC(=O)c1n[nH]c2ccccc12	none
Cc1ccc(N=Cc2sc(O)c3ccccc23)c(C)c1	STAT1 act 147.3
CCOC(=O)c1cc(C(=O)OCC)c(=O)[nH]c1N1CCCCC1	none
O=C(COC(=O)c1cc[n+]([O-])cc1)Nc1ccc(Cl)cc1[N+](=O)[O-]	none
Cc1cccc2sc(NS(C)(=O)=O)nc12	none
COc1ccc(N2CCN(C(=O)c3ccc4nc(N5CCCCC5)sc4c3)CC2)cc1	none
CCOC(=O)CCc1c(C)c2ccc(OCC(=O)OC(C)C)cc2oc1=O	none
Cc1ccc(-c2cc(=O)c3ccccc3[nH]2)cc1	none
Cc1ccc(NS(=O)(=O)c2ccc(Cl)c(NC(=S)NC(=O)C3CCCCC3)c2)cc1Cl	none
Cn1c(SCc2cccc([N+](=O)[O-])c2)nc2c(c1=O)SCC2	none
Cc1ccc(-c2cn(-c3ccccc3)c(SCC(=O)NC3CCS(=O)(=O)C3)n2)cc1C (configuration not stated)	STAT1 act 136
CCOc1nc(C)ccc1-c1noc(-c2ccncc2)n1	none
O=C(CC(Nc1ccccc1)c1ccc(F)cc1)c1ccccc1 (configuration not stated)	none
Cc1ccc(C)c(Nc2nc(N)c3ccccc3n2)c1	APP 5'UTR act 184
O=C(CCCCn1c(=O)c2ccccc2n(Cc2ccccc2)c1=O)NC1CCN(Cc2ccccc2)CC1	none
O=C(Nc1cccc(Cl)c1)Nc1nnc(CC2=CCCCC2)s1	none
CCN(CC)S(=O)(=O)c1cccc(-c2nnc(SCCCC(=O)c3ccccc3)o2)c1	none
COc1cccc(C(=O)Nc2cccc(C(C)=O)c2)c1	none
Nc1nnc(SCc2nnc(-c3ccccc3)o2)s1	none
O=CN1CCN(C(=O)c2ccc(-c3nc4ccccc4s3)s2)CC1	NF-kB expr up 3.8, STAT1 act 129
CC(=O)Cc1nsc(Nc2ccc3c(c2)OCCO3)n1	STAT1 act 148
Cc1ccc(NC(=O)CSc2nnc(-c3cccnc3)s2)cc1	none
O=C(Nc1nccs1)c1ccc2nccnc2c1	none
CCOc1cc(S(=O)(=O)N2CCCCCC2)ccc1F	none
COc1ccc(S(=O)(=O)Nc2ccccn2)cc1OC	none
O=C(NNC(=O)C1CC2CCC1C2)c1sc2ccccc2c1Cl (configuration not stated)	STAT1 act 130
Brc1ccc(-c2csc(NC3=NCCCCC3)n2)cc1	STAT1 act 134.2
COc1ccc(C(=O)OCC(=O)NCCN2C(=O)CSC2=O)cc1	none
C(=C\c1nc2ccccc2[nH]1)/c1ccccc1	STAT3 blocker 81.9, STAT1 inh 43.0, APP 5'UTR act 191.6
CCN(CC)CCCN(C(=O)c1cccs1)c1nc(-c2ccc(OC)cc2)cs1	none
c1ccc(-c2nc3ccccc3[nH]2)nc1	STAT1 act 136.7
COc1cc(/C=C2/CCc3ccccc3C2=O)cc(OC)c1OC	NF-kB expr up 3.8
COC(=O)c1sccc1N/N=C/c1ccc(OC)c(OC)c1OC	STAT1 act 129
COc1ccc(-c2nc3c([nH]2)c(=O)n(C)c(=O)n3C)c(OC)c1	STAT3 activator 134.4
S=C(N/N=C1\C2CN3CCN(C2)CC1(c1ccccc1)C3)Nc1ccccc1	none
Cc1sc(NC(=O)Nc2ccccc2)c(C(N)=O)c1C	STAT1 act 139
CCCN1C(=O)S/C(=C\c2ccc(N3CCOCC3)cc2C)C1=O	none
COc1ccc(C(=O)Oc2cc(/C=N/NC(N)=S)ccc2OC)cc1	none
CCOC(=O)CC1C(=O)NCCN1C(=O)c1cc2c(=O)n3ccccc3nc2s1 (configuration not stated)	none
CC(CCc1ccccc1)NC(=O)c1ccc(C(=O)NC(C)CCc2ccccc2)cc1 (configuration not stated)	STAT3 blocker 60
Cc1sc(=NC(=O)c2ccco2)n(C)c1-c1ccccc1	NF-kB expr up 5.1
COC(=O)C(=Cc1ccc(OCc2ccc([N+](=O)[O-])cc2)c(OC)c1)C(=O)OC	NF-kB expr up 4.4
O=C(Nc1nsc(-c2ccccc2)n1)c1ccc(F)cc1	STAT1 act 128.6
